# ChEMBL document CHEMBL1132294, “Derivatives of the new ring system indolo[1,2-c]benzo[1,2,3]triazine with potent antitumor and antimicrobial activity” (J Med Chem, 1999)
# Assays:
# 5637 = assay: Antitumor activity was evaluated against human bladder carcinoma cell line 5637.; type: functional, cell-based
# Summary of the method: (§1)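 Solid-tumour and KB lines: exponentially growing cells seeded at 5×10⁴ cells/mL, allowed to adhere 16 h, then serial drug dilutions added. Viability by MTT after 4 days. Growth expressed as % of untreated controls, 50% inhibitory concentration by linear regression. Untreated cells undergo at least three rounds of multiplication.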
# ACHN = assay: Antitumor activity was evaluated against human renal adenocarcinoma cell line ACHN.; type: functional, cell-based; summary of the method: as §1
# Aspergillus fumigatus = assay: Antimycotic activity against Aspergillus fumigatus was evaluated as compound minimum inhibitory concentration at which no macroscopic signs of fungal growth were detected.; type: functional
# CHO-K1 = assay: Antitumor activity was evaluated against Chinese hamster ovary carcinoma cell line CHO-K1.; type: functional, cell-based; settings: Cricetulus griseus; summary of the method: as §1
# CCRF-CEM = assay: Antitumor activity was evaluated against leukemia cell line CCRF-CEM(human acute T lymphoblastic leukemia).; type: functional, cell-based
# Summary of the method: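 Exponentially growing leukemia/lymphoma cells resuspended at 1×10⁵ cells/mL in RPMI with serial drug dilutions. Viability by MTT after 4 days at 37 °C. Mean of at least three experiments.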
# Candida albicans = assay: Antimycotic activity against Candida albicans was evaluated as minimum inhibitory concentration of compound at which no macroscopic signs of fungal growth were detected; type: functional
# Summary of the method: (§2)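 Yeast inocula from 30 h Sabouraud dextrose broth cultures at 37 °C, diluted to 5×10³ cells/mL. Dermatophyte inocula from 5-day cultures, homogenized and diluted to 0.05 OD₅₉₀/mL. Inocula added to medium with serial dilutions, incubated at 37 °C, read visually at 2 days (yeast) or 3 days (dermatophytes). Mean of at least three experiments.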
# Candida parapsilosis [1] = assay: Antimycotic activity against Candida parapsilosis was evaluated. MIC was defined as compound concentration at which no macroscopic signs of fungal growth were detected.; type: functional; settings: Lodderomyces parapsilosis; summary of the method: as §2
# Cryptococcus neoformans = assay: Antimycotic activity against Cryptococcus neoformans was evaluated. MIC was defined as compound concentration at which no macroscopic signs of fungal growth were detected.; type: functional; summary of the method: as §2
# HeLa = assay: Antitumor activity was evaluated against human cervix carcinoma cell line HeLa.; type: functional, cell-based; summary of the method: as §1
# IMR-32 = assay: Antitumor activity was evaluated against human neuroblastoma cell line IMR-32.; type: functional, cell-based; summary of the method: as §1
# L1210 = assay: Antitumor activity was evaluated against leukemia cell line L1210 (mouse leukemia).; type: functional, cell-based
# Summary of the method: (§3)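 Exponentially growing leukemia/lymphoma cells resuspended at 1×10⁵ cells/mL in RPMI with serial drug dilutions. Viability by MTT after 4 days at 37 °C. Concentration giving 50% growth inhibition versus untreated controls found by linear regression. Mean of at least three experiments.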
# MOLT-4 = assay: Antitumor activity was evaluated against leukemia cell line MOLT-4(human acute T lymphoblastic leukemia); type: functional, cell-based; summary of the method: as §3
# MT4 = assay: Antitumor activity was evaluated against leukemia cell line MT-4(human CD4+ T cells expressing the TAT gene of HTLV-1).; type: functional, cell-based; summary of the method: as §3
# Mycobacterium = assay: Antibacterial activity was evaluated against MAC (Mycobacterium Avium Complex ); type: functional
# Summary of the method: (§4)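 Mycobacterial suspension (turbidity of 1 McFarland standard, 10⁸ CFU/mL) added to Middlebrook 7H9 with 0.5% glycerol, 10% OADC and serial compound dilutions. Incubated at 37 °C, 1 day for M. smegmatis and M. fortuitum, 9 days for MAC. Viable mycobacteria counted by MTT. MIC given as mean of at least three separate experiments.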
# [2] = test system: Mycolicibacterium fortuitum; assay: Antibacterial activity was evaluated against Mycobacterium fortuitum.; type: functional; summary of the method: as §4
# [3] = test system: Mycobacterium tuberculosis; assay: Antibacterial activity was evaluated against Mycobacterium tuberculosis (ATCC); type: functional
# Summary of the method: (§5)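 Broth microdilution in Middlebrook 7H9 with 0.5% glycerol and 10% OADC, containing serial concentrations of compound (diluted in medium from a DMSO solution). Plates were incubated 9 days at 37 °C, and viable bacteria were read by MTT. MIC is the mean of at least three separate experiments.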
# [4] = test system: Mycolicibacterium smegmatis; assay: Antibacterial activity was evaluated against Mycobacterium smegmatis; type: functional; summary of the method: as §4
# Salmonella = assay: Antibacterial activity was evaluated against salmonella.; type: functional
# Summary of the method: (§6)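 Recent clinical isolates grown in nutrient broth, pH 7.2, inoculum 10³ bacterial cells/tube, with serial compound dilutions. […] Mean of at least three separate experiments.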
# Streptococcus = assay: Antibacterial activity was evaluated against streptococcus.; type: functional; summary of the method: as §6
# Staphylococcus = assay: Antibacterial activity was evaluated against staphylococcus; type: functional; summary of the method: as §6
# Trichophyton benhamiae = assay: Antimycotic activity against Trichophyton mentagrophytes was evaluated. MIC was defined as compound concentration at which no macroscopic signs of fungal growth were detected.; type: functional, Arthroderma benhamiae; summary of the method: as §2
# WIL2-NS = assay: Antitumor activity was evaluated against lymphoma cell line Wil2-NS (human splenic B lymphoblastoid cells).; type: functional, cell-based; summary of the method: as §3
# CCRF-SB = assay: Antitumor activity was evaluated against leukemia cell line CCRF-SB(human acute B lymphoblastic leukemia).; type: functional, cell-based; summary of the method: as §3
# Shigella = assay: Antibacterial activity was evaluated against shigella.; type: functional; summary of the method: as §6
# [5] = test system: Mycobacterium tuberculosis; assay: Antibacterial activity was evaluated against Mycobacterium tuberculosis (clinical isolate 1104); type: functional; summary of the method: as §5
# Candida tropicalis = assay: Antimycotic activity against Candida paratropicalis was evaluated. MIC was defined as compound concentration at which no macroscopic signs of fungal growth were detected.; type: functional; summary of the method: as §2
# HT-29 = assay: Antitumor activity was evaluated against human colon adenocarcinoma cell line HT-29.; type: functional, cell-based; summary of the method: as §1
# Candida parapsilosis [6] = assay: Antimycotic activity against Candida parapsilosis was evaluated as compound concentration at which no macroscopic signs of fungal growth were detected; type: functional; settings: Lodderomyces parapsilosis; summary of the method: as §2
# Lymphoblastoid cell = assay: Cytotoxicity was evaluated against lymphoblastoid cell line.; type: functional; settings: Homo sapiens
# Homo sapiens [7] = species: Homo sapiens; assay: In vitro Antiproliferative activity against peripheral blood lymphocytes (PBL) after stimulating PBL with PHA and then resuspending in IL-2-containing medium in the presence of compound.; type: functional
# Summary of the method: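 PBL from HIV-negative donors, isolated on Ficoll-Hypaque and rested overnight. Stimulated with PHA 2.5 μg/mL for 24 h, diluted to 1×10⁵ cells/mL in medium with PHA, IL-2 50 U/mL and compound. Viable cells counted after 6 days. Mean ±SD of three experiments.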
# Homo sapiens [8] = species: Homo sapiens; assay: In vitro Antiproliferative activity against peripheral blood lymphocytes (PBL) by treating PBL with compound for 3 days, then stimulating with PHA and then resuspending in compound free medium.; type: functional; settings: 72 h
# Summary of the method: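 Resting donor PBL held at 1×10⁶ cells/mL and treated with compound for up to 3 days, then washed. Stimulated with PHA for 24 h, diluted to 1×10⁵ cells/mL in drug-free medium with PHA and IL-2. Viability read after 6 days at 37 °C. Mean ±SD of three experiments.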
# KB [9] = assay: Antiproliferative activity against drug-resistant tumor cell line KBCamp.; type: functional, cell-based; settings: Homo sapiens; summary of the method: as §1
# KB [10] = assay: Antiproliferative activity against drug-resistant tumor cell line KBMDR.; type: functional, cell-based; settings: Homo sapiens; summary of the method: as §1
# KB [11] = assay: Antiproliferative activity against drug-resistant tumor cell line KB7D.; type: functional, cell-based; settings: Homo sapiens; summary of the method: as §1
# KB [12] = assay: Antiproliferative activity against drug-resistant tumor cell line KBwt.; type: functional, cell-based; settings: Homo sapiens; summary of the method: as §1
# KB [13] = assay: Antiproliferative activity against drug-resistant tumor cell line KBV20C.; type: functional, cell-based; settings: Homo sapiens; summary of the method: as §1
SMILES,IC50 5637 [nM],IC50 (ACHN) [nM],MIC (Aspergillus fumigatus) [µM],IC50 (CHO-K1) [nM],IC50 (CCRF-CEM) [nM],MIC (Candida albicans) [µM],MIC (Cryptococcus neoformans) [µM],IC50 (HeLa) [nM],IC50 (IMR-32) [nM],IC50 (L1210) [nM],IC50 (MOLT-4) [nM],IC50 (MT4) [nM],MIC [2] [µM],MIC (Salmonella) [µM],MIC (Streptococcus) [µM],MIC (Staphylococcus) [µM],MIC (Trichophyton benhamiae) [µM],IC50 (WIL2-NS) [nM],IC50 (CCRF-SB) [nM],MIC (Shigella) [µM],further results
O=Nc1c2ccccc2n2nnc3ccccc3c12,4200,12000,19,45000,7000,19,3.1,10000,3300,12000,2300,1400,> 5,25,0.8,0.8,9.4,4400,7400,25,MIC (Candida parapsilosis [1]): 19 µM; MIC (Mycobacterium): 1.2 µM; MIC [3]: 4.6 µM; MIC [4]: 2.5 µM; MIC [5]: 7.4 µM; MIC (Candida tropicalis): 19 µM; IC50 (HT-29): 50000 nM
Cc1ccc2nnn3c4ccccc4c(N=O)c3c2c1,1900,8700,> 200,6500,500,> 200,> 200,9500,2800,1700,500,1300,> 5,> 200,0.8,0.4,> 200,800,700,> 200,MIC (Candida parapsilosis [6]): > 200 µM; CC50 (Lymphoblastoid cell): 900 nM; MIC (Mycobacterium): 5 µM; MIC [3]: 9.3 µM; MIC [4]: > 5 µM; CC50 (Homo sapiens [7]): 500 nM; CC50 (Homo sapiens [8]): 600 nM; MIC [5]: 9.2 µM; MIC (Candida tropicalis): > 200 µM; IC50 (HT-29): 3100 nM
COc1ccc2c(c1)c(N=O)c1c3ccccc3nnn21,6000,14000,> 200,> 50000,7200,> 200,> 200,11000,2300,13000,1300,1100,> 5,> 200,0.1,0.2,> 200,3700,5000,> 200,MIC (Candida parapsilosis [6]): > 200 µM; MIC (Mycobacterium): 2.5 µM; MIC [3]: 5.3 µM; MIC [4]: > 5 µM; MIC [5]: 4.5 µM; MIC (Candida tropicalis): > 200 µM; IC50 (HT-29): > 50000 nM
O=Nc1c2cc(Cl)ccc2n2nnc3ccccc3c12,300,2600,> 200,1600,80,> 200,> 200,2700,800,700,200,500,> 5,> 200,0.8,0.4,> 200,200,400,> 200,MIC (Candida parapsilosis [6]): > 200 µM; IC50 (KB [9]): 1900 nM; IC50 (KB [10]): 1100 nM; IC50 (KB [11]): 1700 nM; CC50 (Lymphoblastoid cell): 350 nM; MIC (Mycobacterium): 0.6 µM; MIC [3]: 4.7 µM; MIC [4]: > 5 µM; CC50 (Homo sapiens [7]): 200 nM; CC50 (Homo sapiens [8]): 900 nM; MIC [5]: > 10 µM; MIC (Candida tropicalis): > 200 µM; IC50 (HT-29): 1300 nM; IC50 (KB [12]): 1800 nM; IC50 (KB [13]): 2100 nM
O=Nc1c2cc([N+](=O)[O-])ccc2n2nnc3ccccc3c12,29000,> 50000,> 200,42000,8200,66,7.4,16000,12000,9200,6600,1200,> 5,> 200,0.09,0.09,66,12000,11000,> 200,MIC (Candida parapsilosis [6]): 66 µM; MIC (Candida tropicalis): 22 µM; IC50 (HT-29): 18000 nM
O=Nc1c2ccccc2n2nnc3ccc(Cl)cc3c12,2100,11000,9.4,31000,5000,150,0.8,5400,2300,7400,2000,1700,> 5,> 200,0.1,0.05,9.4,2700,7000,> 200,MIC (Candida parapsilosis [6]): 19 µM; MIC (Mycobacterium): 2.5 µM; MIC [3]: 1.8 µM; MIC [4]: 4.2 µM; MIC [5]: 1.6 µM; MIC (Candida tropicalis): 150 µM; IC50 (HT-29): 24000 nM
